{"data": "Published values pooled from the literature", "target": "Tyrosine-protein kinase receptor UFO (AXL, Homo sapiens, UniProt P30530)", "Sequence (P30530 1-894, as in one of the studies)": "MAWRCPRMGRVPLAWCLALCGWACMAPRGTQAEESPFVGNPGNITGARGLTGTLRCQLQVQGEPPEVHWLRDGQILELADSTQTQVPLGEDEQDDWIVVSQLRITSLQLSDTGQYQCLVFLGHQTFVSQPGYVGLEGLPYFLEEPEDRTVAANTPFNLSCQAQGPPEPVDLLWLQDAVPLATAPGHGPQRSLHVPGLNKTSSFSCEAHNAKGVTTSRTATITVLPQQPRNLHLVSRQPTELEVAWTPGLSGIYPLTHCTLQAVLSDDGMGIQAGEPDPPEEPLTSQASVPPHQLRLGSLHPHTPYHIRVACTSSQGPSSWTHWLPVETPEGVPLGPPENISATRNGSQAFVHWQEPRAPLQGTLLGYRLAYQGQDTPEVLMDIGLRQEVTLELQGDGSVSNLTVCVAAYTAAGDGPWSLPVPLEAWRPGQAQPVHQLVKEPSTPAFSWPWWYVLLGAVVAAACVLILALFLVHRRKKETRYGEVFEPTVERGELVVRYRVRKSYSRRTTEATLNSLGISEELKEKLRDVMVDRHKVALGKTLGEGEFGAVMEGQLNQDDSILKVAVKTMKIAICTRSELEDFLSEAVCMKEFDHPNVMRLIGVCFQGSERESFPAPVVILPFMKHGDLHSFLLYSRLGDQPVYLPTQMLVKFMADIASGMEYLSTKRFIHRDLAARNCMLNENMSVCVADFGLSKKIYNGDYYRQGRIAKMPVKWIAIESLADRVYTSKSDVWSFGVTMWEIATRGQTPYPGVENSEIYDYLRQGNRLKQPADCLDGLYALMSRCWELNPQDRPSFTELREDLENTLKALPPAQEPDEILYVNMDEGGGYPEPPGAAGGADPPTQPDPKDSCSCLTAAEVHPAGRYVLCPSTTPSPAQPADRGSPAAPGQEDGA"}
{"SMILES": "Cc1nccc(COC(=O)N2C[C@@H]3[C@@H](CNC(=O)c4ccc5[nH]nnc5c4)[C@@H]3C2)n1", "assay": "cell-free assay, competition with immobilised ligand", "setting": "1 µM", "remaining binding [%]": 88}
{"SMILES": "C[C@@H](c1ccc(-n2cnc3c(N)ncnc32)cc1)N1CCc2nn(C)c(Cc3ccccc3)c2C1=O", "assay": "binding, competition with immobilised ligand", "setting": "0.1 µM", "remaining binding [%]": 100}
{"SMILES": "CC(=O)N1CCC(c2ccc(C(=O)NC3=NCCN3)cc2C(F)(F)F)CC1", "assay": "cell-free assay, competition with immobilised ligand", "setting": "1 µM", "remaining binding [%]": 100}
{"SMILES": "CN(C)c1nccc(-c2cnc3ncccn23)n1", "assay": "binding", "setting": "1 µM", "remaining binding [%]": 100}
{"SMILES": "CN([C@@H]1CCc2c(CC(=O)O)c3cc(S(C)(=O)=O)ccc3n2C1)S(=O)(=O)c1ccc(F)cc1", "assay": "cell-free assay, competition with immobilised ligand", "setting": "1 µM", "remaining binding [%]": 100}
{"SMILES": "O=C(c1ccc(Nc2nccc(-c3cc4ccccc4s3)n2)cc1)N1CCC(N2CCCC2)CC1", "assay": "binding, competition with immobilised ligand", "setting": "1 µM", "remaining binding [%]": 33}
{"SMILES": "FC(F)(F)Oc1cccc(-c2cnc3ccc(-c4ccncc4)nn23)c1", "assay": "cell-free assay, competition with immobilised ligand", "setting": "5 µM", "remaining binding [%]": 74}
{"SMILES": "CC(C)(C)c1ccc(-c2nc(CBr)nn2-c2cccc(O)c2)cc1", "assay": "cell-free assay, competition with immobilised ligand", "setting": "10 µM", "remaining binding [%]": 84}
{"SMILES": "CCc1ccccc1C(=O)Nc1n[nH]c2c(C)c(F)c(C3C(C#N)=C(C)N(C)C(C)=C3C#N)cc12", "assay": "binding, competition with immobilised ligand", "setting": "1 µM", "remaining binding [%]": 100}
{"SMILES": "COc1cnc(Nc2cccc(S(N)(=O)=O)c2)nc1N1CCN(c2ccccc2)C(=O)C1", "assay": "binding, competition with immobilised ligand", "setting": "1 µM", "remaining binding [%]": 94}
{"SMILES": "c1ccc(N2CCN(Cc3nc4ccccc4[nH]3)CC2)nc1", "assay": "binding, competition with immobilised ligand", "setting": "1 µM", "remaining binding [%]": 100}
{"SMILES": "COc1ncc2cc3ccccc3nc2c1C#N", "assay": "cell-free assay, competition with immobilised ligand", "setting": "5 µM", "remaining binding [%]": 92}
{"SMILES": "F[C@@H]1CCN(c2nccc(-c3cnn4ncccc34)n2)C1", "assay": "binding", "setting": "1 µM", "remaining binding [%]": 87}
{"SMILES": "O=C(c1ccc(Nc2ncc(Cl)c(-c3cc4ccccc4s3)n2)cc1)N1CCC(N2CCCC2)CC1", "assay": "binding, competition with immobilised ligand", "setting": "1 µM", "remaining binding [%]": 1.4}
{"SMILES": "C[C@@H]1CN(c2ccc3ncc(-c4ccc5[nH]nc(C6CC6)c5c4)n3n2)C[C@H](C)O1", "assay": "binding, competition with immobilised ligand", "setting": "0.5 µM", "remaining binding [%]": 60}
{"SMILES": "C=CC(=O)N1CCC(C(=O)NCC(=O)N2CCN(c3nc(-c4cnc(N)nc4C(F)F)nc(N4CCOCC4)n3)CC2)CC1", "assay": "binding, competition with immobilised ligand", "setting": "1 µM", "remaining binding [%]": 97}
{"SMILES": "C[C@@H]1CCN(c2nccc(-c3cnn4ncccc34)n2)C1", "assay": "binding", "setting": "1 µM", "remaining binding [%]": 86}
{"SMILES": "O=C(Nc1c[nH]nc1C(=O)NC1CCNCC1)c1cc(F)cc(F)c1", "assay": "binding, competition with immobilised ligand", "setting": "1 µM", "remaining binding [%]": 100}
{"SMILES": "N[C@H]1CCN(c2nccc(-c3cnn4ncccc34)n2)C1", "assay": "binding", "setting": "1 µM", "remaining binding [%]": 97}
{"SMILES": "Cc1cnc(Nc2ccc(C(=O)N3CCC(N4CCCC4)CC3)cc2)nc1-c1cc2ccccc2s1", "assay": "binding, competition with immobilised ligand", "setting": "1 µM", "remaining binding [%]": 1}
{"SMILES": "CO[C@@H](C)c1c(Nc2ccc([C@@H](N(C)C(=O)C3CCS(=O)(=O)CC3)C(F)(F)F)cc2)cnc2cc(Cl)nn12", "assay": "cell-free assay, competition with immobilised ligand", "setting": "1 µM", "remaining binding [%]": 77}
{"SMILES": "CN(CCCC(F)(F)F)c1nccc(-c2cnn3ncccc23)n1", "assay": "binding", "setting": "1 µM", "remaining binding [%]": 75}
{"SMILES": "C[C@H](c1ccnc(Nc2nc3ccc(-c4cc(N(C)C)ncn4)cc3[nH]2)c1)N1CCN(C(=O)CC(F)(F)F)CC1", "assay": "cell-free assay, competition with immobilised ligand", "setting": "0.1 µM", "remaining binding [%]": 100}
{"SMILES": "COc1ccnn2ncc(-c3ccnc(N(C)C)n3)c12", "assay": "binding", "setting": "1 µM", "remaining binding [%]": 100}
